Results taken from ChEMBL document CHEMBL3259728, “Design, synthesis and biological evaluation of some novel substituted quinazolines as antitumor agents” (2014).

What was measured:
Type in all cases: functional
[1] = test system: M14; assay: Growth inhibition of human M14 cells assessed as cell growth at 10^-4 M after 48 hrs by SRB assay; conditions: M14, 48 h, read-out: Activity
[2] = test system: HCT-116; assay: Growth inhibition of human HCT116 cells assessed as cell growth at 10^-4 M after 48 hrs by SRB assay; conditions: HCT-116, 48 h, read-out: Activity
[3] = test system: K562; assay: Growth inhibition of human K562 cells assessed as cell growth at 10^-8 M after 48 hrs by SRB assay; conditions: K562, 48 h, read-out: Activity
[4] = test system: PC-3; assay: Growth inhibition of human PC3 cells assessed as cell growth at 10^-5 M after 48 hrs by SRB assay; conditions: PC-3, 48 h, read-out: Activity
[5] = test system: 786-0; assay: Growth inhibition of human 786-0 cells assessed as cell growth at 10^-5 M after 48 hrs by SRB assay; conditions: 786-0, 48 h, read-out: Activity
Method in brief: (§1)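 Five-dose NCI panel protocol. Each dose (10^-4 to 10^-8 M, 10-fold steps) was given as 48 h continuous exposure, and protein was measured by SRB staining. Percentage growth at each level is [(Ti−Tz)/(C−Tz)]×100, where Tz is time-zero absorbance and C is untreated control.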

[6] = test system: SNB-75; assay: Growth inhibition of human SNB75 cells assessed as cell growth at 10^-5 M after 48 hrs by SRB assay; conditions: SNB-75, 48 h, read-out: Activity
[7] = Growth inhibition of human UO31 cells assessed as cell growth at 10^-6 M after 48 hrs by SRB assay; conditions: UO-31, 48 h, read-out: Activity
[8] = test system: SN12C; assay: Growth inhibition of human SN12C cells assessed as cell growth at 10^-6 M after 48 hrs by SRB assay; conditions: read-out: Activity
[9] = test system: CAKI-1; assay: Growth inhibition of human CAKI-1 cells assessed as cell growth at 10^-6 M after 48 hrs by SRB assay; conditions: CAKI-1, 48 h, read-out: Activity; method in brief: as §1
[10] = Growth inhibition of human OVCAR5 cells assessed as cell growth at 10^-6 M after 48 hrs by SRB assay; conditions: OVCAR-5, 48 h, read-out: Activity
[11] = Growth inhibition of human UACC257 cells assessed as cell growth at 10^-6 M after 48 hrs by SRB assay; conditions: UACC-257, 48 h, read-out: Activity
[12] = test system: SK-MEL-5; assay: Growth inhibition of human SK-MEL-5 cells assessed as cell growth at 10^-6 M after 48 hrs by SRB assay; conditions: SK-MEL-5, 48 h, read-out: Activity
[13] = test system: NCI-H23; assay: Growth inhibition of human NCI-H23 cells assessed as cell growth at 10^-4 M after 48 hrs by SRB assay; conditions: NCI-H23, 48 h, read-out: Activity
[14] = Growth inhibition of human RXF393 cells assessed as cell growth at 10^-6 M after 48 hrs by SRB assay; conditions: RXF 393, 48 h, read-out: Activity
[15] = Growth inhibition of human OVCAR5 cells assessed as cell growth at 10^-7 M after 48 hrs by SRB assay; conditions: OVCAR-5, 48 h, read-out: Activity
[16] = test system: DU-145; assay: Growth inhibition of human DU145 cells assessed as cell growth at 10^-8 M after 48 hrs by SRB assay; conditions: DU-145, 48 h, read-out: Activity
[17] = Growth inhibition of human OVCAR3 cells assessed as cell growth at 10^-8 M after 48 hrs by SRB assay; conditions: OVCAR-3, 48 h, read-out: Activity
[18] = test system: SF-268; assay: Cytotoxicity against human SF268 cells after 48 hrs by SRB assay; conditions: SF-268, 48 h
Method in brief: (§2)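 NCI 60-cell-line panel of human tumour lines from nine cancer types. Continuous 48 h exposure at five 10-fold dilutions from 10^-4 to 10^-8 M, with 5-FU as positive control. SRB protein stain read spectrophotometrically at time zero, untreated control and each concentration. GI50, TGI and LC50 were derived from the [(Ti−Tz)/(C−Tz)]×100 growth relations, and out-of-range values are given as > or < the tested limits.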

[19] = Growth inhibition of human SF295 cells assessed as cell growth at 10^-6 M after 48 hrs by SRB assay; conditions: SF-295, 48 h, read-out: Activity
[20] = test system: SN12C; assay: Cytotoxicity against human SN12C cells after 48 hrs by SRB assay; method in brief: as §2
[21] = test system: BT-549; assay: Cytotoxicity against human BT549 cells after 48 hrs by SRB assay; conditions: BT-549, 48 h; method in brief: as §2
[22] = test system: A498; assay: Growth inhibition of human A498 cells assessed as cell growth at 10^-7 M after 48 hrs by SRB assay; conditions: A498, 48 h, read-out: Activity; method in brief: as §1
[23] = test system: SK-MEL-5; assay: Growth inhibition of human SK-MEL-5 cells assessed as cell growth at 10^-7 M after 48 hrs by SRB assay; conditions: SK-MEL-5, 48 h, read-out: Activity
[24] = test system: SNB-75; assay: Growth inhibition of human SNB75 cells assessed as cell growth at 10^-7 M after 48 hrs by SRB assay; conditions: SNB-75, 48 h, read-out: Activity
[25] = test system: SR; assay: Growth inhibition of human SR cells assessed as cell growth at 10^-7 M after 48 hrs by SRB assay; conditions: read-out: Activity
[26] = test system: K562; assay: Growth inhibition of human K562 cells assessed as cell growth at 10^-7 M after 48 hrs by SRB assay; conditions: K562, 48 h, read-out: Activity
[27] = test system: CCRF-CEM; assay: Growth inhibition of human CCRF-CEM cells assessed as cell growth at 10^-7 M after 48 hrs by SRB assay; conditions: read-out: Activity; method in brief: as §1
[28] = Growth inhibition of human UO31 cells assessed as cell growth at 10^-8 M after 48 hrs by SRB assay; conditions: UO-31, 48 h, read-out: Activity
[29] = test system: CAKI-1; assay: Growth inhibition of human CAKI-1 cells assessed as cell growth at 10^-8 M after 48 hrs by SRB assay; conditions: CAKI-1, 48 h, read-out: Activity; method in brief: as §1
[30] = test system: MOLT-4; assay: Cytotoxicity against human MOLT4 cells after 48 hrs by SRB assay; conditions: MOLT-4, 48 h; method in brief: as §2
[31] = test system: CAKI-1; assay: Growth inhibition of human CAKI-1 cells assessed as cell growth at 10^-4 M after 48 hrs by SRB assay; conditions: CAKI-1, 48 h, read-out: Activity; method in brief: as §1
[32] = test system: 786-0; assay: Growth inhibition of human 786-0 cells assessed as cell growth at 10^-4 M after 48 hrs by SRB assay; conditions: 786-0, 48 h, read-out: Activity; method in brief: as §1
[33] = read-out: LC50 (the source's name)
[34] = read-out: pLC50 (the source's name) (converted)

Cc1ccc(-c2nc3ccc(Cl)cc3c(=O)n2/N=C/c2ccccc2)cc1
growth at 100 µM [1]: 47%
growth at 100 µM [2]: 21%
growth at 0.01 µM [3]: 96%
growth at 10 µM [4]: 66%
growth at 10 µM [5]: 18%
growth at 10 µM [6]: 31%
growth at 1 µM [7]: 60%
growth at 1 µM [8]: 91%
growth at 1 µM [9]: 77%
growth at 1 µM [10]: 90%
growth at 1 µM [11]: 97%
growth at 1 µM [12]: 77%
growth at 100 µM [13]: 51%
growth at 1 µM [14]: 90%
growth at 0.1 µM [15]: 88%
growth at 0.01 µM [16]: 97%
growth at 0.01 µM [17]: 100%
GI50 ([18]; read-out: GI50): 9.98 µM
CC50 [18, 33]: > 100 µM
TGI ([18]; read-out: TGI): > 100 µM
GI50 ([18]; read-out: pGI50 (converted)): 10 µM
CC50 [18, 34]: > 100 µM
TGI ([18]; read-out: pTGI): > 100 µM
growth at 1 µM [19]: 80%
GI50 ([20]; read-out: GI50): 11.8 µM
CC50 [20, 33]: > 100 µM
TGI ([20]; read-out: TGI): > 100 µM
GI50 ([20]; read-out: pGI50 (converted)): 11.7 µM
CC50 [20, 34]: > 100 µM
TGI ([20]; read-out: pTGI): > 100 µM
GI50 ([21]; read-out: GI50): 100 µM
CC50 [21, 33]: > 100 µM
TGI ([21]; read-out: TGI): > 100 µM
GI50 ([21]; read-out: pGI50 (converted)): > 100 µM
CC50 [21, 34]: > 100 µM
TGI ([21]; read-out: pTGI): > 100 µM
growth at 0.1 µM [22]: 85%
growth at 0.1 µM [23]: 92%
growth at 0.1 µM [24]: 81%
growth at 0.1 µM [25]: 93%
growth at 0.1 µM [26]: 97%
growth at 0.1 µM [27]: 97%
growth at 0.01 µM [28]: 77%
growth at 0.01 µM [29]: 89%
GI50 ([30]; read-out: GI50): > 100 µM
CC50 [30, 33]: > 100 µM
TGI ([30]; read-out: TGI): > 100 µM
GI50 ([30]; read-out: pGI50 (converted)): > 100 µM
CC50 [30, 34]: > 100 µM
TGI ([30]; read-out: pTGI): > 100 µM
growth at 100 µM [31]: 32%
growth at 100 µM [32]: 17%
